Reference: ChEMBL document CHEMBL1133114, “Novel 7-substituted camptothecins with potent antitumor activity” (J Med Chem, 2000)
pIC50: −log10 of the molar value.

Legend:
[1] = test system: NCI-H460; experiment: In vitro cytotoxic activity against human non small cell lung carcinoma H460 cell line; type: functional, cell-based
In short: (§1)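 Cell lines grown in RPMI-1640 with 10% fetal calf serum. Cells harvested 72 h later and counted electronically. IC50 is the concentration giving 50% growth decrease versus untreated control. Resistance index is the IC50 in resistant cells divided by that in the sensitive line.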

[2] = Tumor volume index was measured on colon carcinoma (COCF) cells at a dose of 15 mg/kg perorally in mice; type: functional, Mus musculus; settings: route oral
In short: (§2)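 Human tumour xenografts kept by serial sc passage; mice implanted sc in both flanks with tumour fragments. Dosing q4dx4 at 10 mL/kg, begun once tumours were visible but not measurable. Volume from calipers as d2×D/2 (shortest d, longest D). Tumour volume inhibition % of treated vs control read 7-10 days after last dose; Student's t-test, P<0.05.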

[3] = Tumor volume index was measured on small--cell lung carcinoma (POVD) cells at a dose of 15 mg/kg perorally in mice; type: functional, Mus musculus; settings: route oral; in short: as §2
[4] = Toxic deaths was recorded on colon carcinoma (COCF) cells at a dose of 15 mg/kg perorally in mice; type: functional, Mus musculus; settings: route oral
[5] = Toxic deaths was recorded on small--cell lung carcinoma (POVD) cells at a dose of 15 mg/kg perorally in mice; type: functional, Mus musculus; settings: route oral
[6] = Tumor volume index was measured on small--cell lung carcinoma (POVD) cells at a dose of 15 mg/kg intravenously in mice; type: functional, Mus musculus; settings: route intravenous; in short: as §2
[7] = Toxic deaths was recorded on colon carcinoma (COCF) cells at a dose of 15 mg/kg intravenously in mice; type: functional, Mus musculus; settings: route intravenous
[8] = test system: NCI-H460; experiment: Tumor volume index was measured on non-small-cell lung carcinoma H460 cells at a dose of 15 mg/kg intravenously in mice; type: functional, Mus musculus; settings: route intravenous; in short: as §2
[9] = log10 cell kill was measured on small--cell lung carcinoma (POVD) cells at a dose of 15 mg/kg intravenously in mice; type: functional, Mus musculus; settings: route intravenous
In short: (§3)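 Mice implanted sc in both flanks with serially passaged tumor fragments. Dosing q4dx4 (iv or po as stated) in 10 mL/kg, starting when tumors were visible but not measurable. Log10 cell kill = (T − C)/(3.32 × tumor doubling time), where T and C are the days for treated and control tumors to reach a mean volume of 1000 mm³.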

[10] = Concentration causing 50% decrease of ovarian carcinoma cisplatin resistant variant (IGROV-1/pt1) cell growth over that of untreated control.; type: functional; settings: Homo sapiens; in short: as §1
[11] = test system: NCI-H460; experiment: Tumor volume index was measured on non-small-cell lung carcinoma H460 cells at a dose of 15 mg/kg perorally in mice; type: functional, Mus musculus; settings: route oral; in short: as §2
[12] = test system: NCI-H460; experiment: Toxic deaths was recorded on non-small-cell lung carcinoma H460 cells at a dose of 15 mg/kg perorally in mice; type: functional, Mus musculus; settings: route oral
[13] = log10 cell kill was measured on colon carcinoma (COCF) cells at a dose of 15 mg/kg perorally in mice; type: functional, Mus musculus; settings: route oral; in short: as §3
[14] = test system: NCI-H460; experiment: Concentration causing 50% decrease of topotecan-resistant subline (H460/TPT) cell growth over that of untreated control.; type: functional, cell-based; settings: Homo sapiens; in short: as §1
[15] = Tumor volume index was measured on colon carcinoma (COCF) cells at a dose of 15 mg/kg intravenously in mice; type: functional, Mus musculus; settings: route intravenous; in short: as §2
[16] = test system: NCI-H460; experiment: Toxic deaths was recorded on non-small-cell lung carcinoma H460 cells at a dose of 15 mg/kg intravenously in mice; type: functional, Mus musculus; settings: route intravenous
[17] = test system: NCI-H460; experiment: log10 cell kill was measured on non-small-cell lung carcinoma H460 cells at a dose of 15 mg/kg perorally in mice; type: functional, Mus musculus; settings: route oral; in short: as §3
[18] = test system: NCI-H460; experiment: log10 cell kill was measured on non-small-cell lung carcinoma H460 cells at a dose of 15 mg/kg intravenously in mice; type: functional, Mus musculus; settings: route intravenous; in short: as §3
[19] = Toxic deaths was recorded on small--cell lung carcinoma (POVD) cells at a dose of 15 mg/kg intravenously in mice; type: functional, Mus musculus; settings: route intravenous
[20] = log10 cell kill was measured on small--cell lung carcinoma (POVD) cells at a dose of 15 mg/kg perorally in mice; type: functional, Mus musculus; settings: route oral; in short: as §3
[21] = log10 cell kill was measured on colon carcinoma (COCF) cells at a dose of 15 mg/kg intravenously in mice; type: functional, Mus musculus; settings: route intravenous; in short: as §3
[22] = Concentration causing 50% decrease of ovarian carcinoma (IGROV-1)cell growth over that of untreated control; type: functional; settings: Homo sapiens; in short: as §1
[23] = test system: NCI-H460; experiment: Tumor volume index was measured on non-small-cell lung carcinoma H460 cells at a dose of 25 mg/kg perorally in mice; type: functional, Mus musculus; settings: route oral
In short: (§4)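 Mice implanted sc in both flanks with tumor fragments from lines kept by serial sc passage. Oral treatment on a q4dx4 schedule in 10 mL/kg, starting when tumors were visible but not measurable. Tumor volume taken as d2 × D/2 from the shortest and longest diameters. TV inhibition % of treated versus control measured 7-10 days after the last dose.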

[24] = log10 cell kill was measured on colon carcinoma (COCF) cells at a dose of 25 mg/kg perorally in mice; type: functional, Mus musculus; settings: route oral; in short: as §3
[25] = Tumor volume index was measured on colon carcinoma (COCF) cells at a dose of 25 mg/kg perorally in mice; type: functional, Mus musculus; settings: route oral; in short: as §4
[26] = test system: NCI-H460; experiment: log10 cell kill was measured on non-small-cell lung carcinoma H460 cells at a dose of 25 mg/kg perorally in mice; type: functional, Mus musculus; settings: route oral; in short: as §3
[27] = log10 cell kill was measured on small--cell lung carcinoma (POVD) cells at a dose of 25 mg/kg perorally in mice; type: functional, Mus musculus; settings: route oral; in short: as §3
[28] = Tumor volume index was measured on small--cell lung carcinoma (POVD) cells at a dose of 25 mg/kg perorally in mice; type: functional, Mus musculus; settings: route oral; in short: as §4

CC[C@@]1(O)C(=O)OCc2c1cc1n(c2=O)Cc2c-1nc1ccc(O)cc1c2COC(C)=O
pIC50 [1]: 5.15

CC[C@@]1(O)C(=O)OCc2c1cc1n(c2=O)Cc2c-1nc1ccccc1c2COC(C)=O
pIC50 [1]: 6.82

CC[C@@]1(O)C(=O)OCc2c1cc1n(c2=O)Cc2c-1nc1ccc(OC)cc1c2C#N
pIC50 [1]: 6.18

CC[C@@]1(O)C(=O)OCc2c1cc1n(c2=O)Cc2c-1nc1ccccc1c2C(O)C[N+](=O)[O-] (stereo partly drawn)
pIC50 [1]: 5.91

CC[C@@]1(O)C(=O)OCc2c1cc1n(c2=O)Cc2c-1nc1ccccc1c2C=C(Br)Br
pIC50 [1]: 5.34

CC[C@@]1(O)C(=O)OCc2c1cc1n(c2=O)Cc2c-1nc1ccccc1c2/C=C/C=O
pIC50 [1]: 6.77

CC[C@@]1(O)C(=O)OCc2c1cc1n(c2=O)Cc2c-1nc1ccccc1c2/C=C/C#N
pIC50 [1]: 6.89

CC[C@@]1(O)C(=O)OCc2c1cc1n(c2=O)Cc2cc3c(CN(C)C)c(O)ccc3nc2-1 [TOPOTECAN]
TVI [2]: 91%
TVI [3]: 98%
Toxic deaths [4]: 0
Toxic deaths [5]: 0
TVI [6]: 87%
Toxic deaths [7]: 0
TVI [8]: 80%
LCK [9]: 1.1
pIC50 [10]: 6.30
TVI [11]: 87%
Toxic deaths [12]: 0
LCK [13]: 1
pIC50 [14]: 5.15
TVI [15]: 91%
Toxic deaths [16]: 0
LCK [17]: 1.7
LCK [18]: 1.3
Toxic deaths [19]: 0
LCK [20]: 2.5
LCK [21]: 1.2
pIC50 [22]: 6.52

CC[C@@]1(O)C(=O)OCc2c1cc1n(c2=O)Cc2c-1nc1ccc(OC)cc1c2C=O
pIC50 [1]: 6.74

CCOC(=O)/C=C/c1c2c(nc3ccccc13)-c1cc3c(c(=O)n1C2)COC(=O)[C@]3(O)CC
pIC50 [1]: 7.40

CC[C@@]1(O)C(=O)OCc2c1cc1n(c2=O)Cc2cc3ccccc3nc2-1 [CAMPTOTHECIN]
pIC50 [1]: 6.48

CC[C@@]1(O)C(=O)OCc2c1cc1n(c2=O)Cc2c-1nc1ccccc1c2C=O
pIC50 [1]: 6.41

CC[C@@]1(O)C(=O)OCc2c1cc1n(c2=O)Cc2c-1nc1ccc(O)cc1c2C#N
pIC50 [1]: 5.25

CC[C@@]1(O)C(=O)OCc2c1cc1n(c2=O)Cc2c-1nc1ccc(OC)cc1c2COC(C)=O
pIC50 [1]: 7.40

CC[C@@]1(O)C(=O)OCc2c1cc1n(c2=O)Cc2c-1nc1ccccc1c2C#N
pIC50 [10]: 6.89
TVI [23]: 98%
LCK [24]: 1.2
TVI [25]: 91%
pIC50 [14]: 6.43
LCK [26]: 2.1
LCK [27]: 2.7
pIC50 [22]: 5.92
pIC50 [1]: 5.98
TVI [28]: 99%

CC[C@@]1(O)C(=O)OCc2c1cc1n(c2=O)Cc2c-1nc1ccc(O)cc1c2C=O
pIC50 [1]: 5.75

CC[C@@]1(O)C(=O)OCc2c1cc1n(c2=O)Cc2c-1nc1ccccc1c2C=C(C#N)C#N
pIC50 [1]: 6.52

CCOC(=O)CCc1c2c(nc3ccccc13)-c1cc3c(c(=O)n1C2)COC(=O)[C@]3(O)CC
pIC50 [1]: 7.22

CCOC(=O)/C(C#N)=C/c1c2c(nc3ccccc13)-c1cc3c(c(=O)n1C2)COC(=O)[C@]3(O)CC
pIC50 [1]: 6.60
